Compounds with a hit are over-represented: about 5.6% of the library has one in this group of screens.
GRIN3A LBD mod – binders of NR3A ligand-binding domain, primary screen, biophysical, differential scanning fluorimetry, uHTS. Tm shift relative to glycine control, % at 25 µM. AID 1259313, 2017. NR3A LBD differential scanning fluorimetry, Tm shift; 0% = protein alone, 100% = glycine-bound protein. hit rate 2.5% among 340,000. Glutamate receptor ionotropic, NMDA 3A (GRIN3A) ligand-binding domain;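 active means melting temperature shift of at least 10% of the positive control shift, at one fixed dose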
aDG glyco up – activators of alpha-DG glycosylation, primary screen, uHTS, Pro5-aDG cells, AlphaScreen; hit rate 0.22% among 360,000; alpha-DG glycosylation AlphaScreen (IIH6); 0% Pro5, 100% B10-LARGE cell signal; activation, % at 10 µM;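 active means activation of at least 8% versus controls, or a plate z-score of at least 8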;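 further: Pro5 are CHO cells carrying HIG-tagged alpha-DG that lacks glycosylation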
MPTP inh – mitochondrial permeability transition pore inhibitors, primary screen, biochemical, isolated mouse mitochondria, absorbance. Ca2+ swelling absorbance, 30 min. inhibition, % at 10 µM. hit rate 1.4% among 360,000. AID 602449, 2012;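 active means inhibition of 50% or more, scaled per plate between neutral and stimulator controls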
CHOP UPR activ – activators of apoptotic CHOP UPR arm, primary screen, cell-based, CHO-CHOP luciferase reporter, luminescence, uHTS; UPR activation; percent of tunicamycin response over DMSO baseline; hit rate 0.34% among 330,000; activation, % at 10 µM;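 active means at 10 µM dose, activation of 40% or more, normalized to positive control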
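Test system: CHO CHOP reporter cells. Input: 500 CHO-CHOP cells per well. Medium: F12 with 10% FBS. Technique: luciferase luminescence. Measure: percent activation relative to tunicamycin control. Dosing: 10 µM compound, 0.5% DMSO. Timing: 16-18 h cell attachment, then 6 h compound exposure, 37 °C.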
CHOP inhibitor – inhibitors of CHOP promoter induction, primary screen, cell-based, unfolded protein response, luciferase reporter | CHO-K1 CHOP-promoter luciferase, tunicamycin-induced, 15-18 h | AID 2732, 2010 | inhibition, % at 10 µM | hit rate 3.8% among 220,000;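 active means compounds that reduced the stress-induced luciferase reporter signal by more than about 70% of percent inhibition, limit read from the data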
UPR XBP1 act – activators of adaptive XBP1 UPR arm, primary screen, cell-based, CHO-XBP1 luciferase reporter, luminescence, uHTS | IRE1-XBP1 UPR activation; percent of tunicamycin response, DMSO as zero | activation, % at 20 µM | hit rate 0.33% among 330,000 | AID 463104, 2010;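 active means versus positive control, 20 µM dose yields 30% or more activation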
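Material: CHO-XBP1 cells stably carrying IRE1-XBP1-driven luciferase reporter / Amount: 1000 cells per well / Compound: 20 µM, 1% DMSO / Times: 6 h treatment, 37 °C / Detection: luciferase luminescence / Measure: % activation of reporter signal versus tunicamycin and DMSO controls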
Large screens that a line does not name were inactive.

Cc1cc(OCC(=O)O/N=C(\N)c2ccccc2)ccc1Br	none
CC1(C(=O)NS(=O)(=O)c2ccc(Cl)cc2)CCN1C(=O)c1ccccc1CCc1ccccc1 (stereo not given)	none (no result: GRIN3A LBD mod, CHOP UPR activ, CHOP inhibitor, UPR XBP1 act)
COc1ccc2cc(C(=O)Nc3ccc(F)cc3)sc(=O)c2c1OC	GRIN3A LBD mod 20.9
N#Cc1c(NC(=O)c2cc([N+](=O)[O-])ccc2N2CCOCC2)sc2c1CCCC2	none
Cc1ccccc1N=Cc1cc2c(cc1O)OC(N)=C(C#N)C2c1ccccc1 (stereo not given)	CHOP inhibitor 89
CNc1oc(C)nc1S(=O)(=O)c1ccccc1	GRIN3A LBD mod 15
COc1ccc(-c2oc3ccccc3c2C#Cc2cncn2C)cc1	none (no result: CHOP inhibitor)
CCOC(=O)c1cc2sccc2n1CC(=O)N1c2ccccc2CC1C (stereo not given)	GRIN3A LBD mod 12
Cc1ccccc1CS(=O)(=O)Cc1ccc(C(=O)NCCc2ccccc2)o1	none (no result: CHOP inhibitor)
Cc1ccc(Nc2nc(C)nc3c2oc2ccccc23)cc1	none
CC(C)(C)c1ccc(C(=O)CCC(=O)NCc2ccccc2)cc1	none (no result: CHOP inhibitor)
CC(C)[C@H](NC(=O)c1ccccc1F)C(=O)OCCN1C(=O)c2ccccc2C1=O	none (no result: CHOP inhibitor)
Nc1nonc1-n1nnc(C(=O)N/N=C/c2ccccc2Cl)c1CSc1ccccc1	GRIN3A LBD mod 30
COCC(C)n1c(C)cc(C(=O)COC(=O)CN=C2NS(=O)(=O)c3ccccc32)c1C (stereo not given)	GRIN3A LBD mod 10.2
Cc1ccc(C(=O)NC(=C(Cl)Cl)S(=O)(=O)c2ccc(Cl)cc2)cc1	CHOP inhibitor 78
Cc1csc(SCC(=O)NC(=O)NC2CCCC2)n1	none
O=C(NN/C(=N/S(=O)(=O)c1ccc(Cl)cc1)c1ccccc1)c1cccc(Cl)c1	none (no result: CHOP inhibitor)
O=C(Nc1nnc(C2CC2)s1)C1COc2ccccc2O1 (stereo not given)	none
Cc1ccc(NC(=O)CSc2ccc(C(N)=O)cc2[N+](=O)[O-])cc1	GRIN3A LBD mod 25
OC(Cc1ccncc1)(c1ccccc1)c1ccccc1	GRIN3A LBD mod 14.2 (no result: CHOP inhibitor)
CCCCCCCCC(=O)N1C(C)CCC1C (stereo not given)	none (no result: GRIN3A LBD mod, CHOP UPR activ, CHOP inhibitor, UPR XBP1 act)
CCOC(=O)C1=C(COc2ccc(C)cc2)NC(=O)NC1c1cc(C)ccc1C (stereo not given)	CHOP inhibitor 90.3
O=C(NNC(=O)c1ccccc1[N+](=O)[O-])c1csc(N2CCOCC2)n1	none (no result: CHOP inhibitor)
COc1cc2cc(C(c3nnnn3C3CCCCC3)N(C)C3CCCCC3)c(=O)[nH]c2cc1OC (stereo not given)	CHOP inhibitor 84
COc1cc(NC(=O)c2cccs2)c(C(=O)OCC(=O)c2cc(C)n(-c3ccc(F)cc3)c2C)cc1OC	none
O=C(NCc1ccc2c(c1)OCO2)C(=O)NCC1OCCCN1S(=O)(=O)c1ccccc1 (stereo not given)	none (no result: GRIN3A LBD mod, CHOP UPR activ, CHOP inhibitor, UPR XBP1 act)
Cc1ccc(C(=O)c2cc3c(cc2N)OCCO3)cc1	CHOP inhibitor 73
COc1ccc(OC)c(NC(=O)C2CCN(S(=O)(=O)c3ccc4c(c3)CC(C)N4C(C)=O)CC2)c1 (stereo not given)	none (no result: CHOP inhibitor)
O=C(CSc1nc2ccccc2s1)Nc1ccc2c(c1)oc1ccccc12	GRIN3A LBD mod 39
NS(=O)(=O)c1ccc(NC(=O)COC(=O)Cc2c[nH]c3ccccc23)cc1	none (no result: CHOP inhibitor)
C[C@@H]1CN([C@H](C)CO)S(=O)(=O)c2ccc(Br)cc2O[C@H]1CN(C)C(=O)Nc1ccccc1	none (no result: GRIN3A LBD mod, CHOP UPR activ, CHOP inhibitor, UPR XBP1 act)
CCn1c(SCC(=O)Nc2nc3ccc(OC)cc3s2)nc2c1c(=O)n(C)c(=O)n2C	CHOP inhibitor 84
C[C@H](CO)N1C[C@H](C)[C@@H](CN(C)S(=O)(=O)c2cccs2)Oc2ccc(NC(=O)Nc3ccc(C(F)(F)F)cc3)cc2C1=O	GRIN3A LBD mod 23.1 (no result: CHOP inhibitor)
O=C(Nc1nc2n(n1)C(c1ccc(Cl)cc1)CC(c1ccc(Cl)cc1)N2)c1ccco1 (stereo not given)	CHOP inhibitor 81 (no result: aDG glyco up, MPTP inh)
Cc1ccc(OCCC(=O)OCC(=O)Nc2ccc(Cl)cn2)cc1	CHOP inhibitor 74
O=C(CSc1nc2ccccc2o1)Nc1nc2ccccc2s1	none
Cc1ccccc1C(=O)Oc1cccc(Nc2ncnc3ccccc23)c1	aDG glyco up 6.3 (no result: CHOP inhibitor)
CN(C)C(=O)NC(NC(=S)Nc1ccccc1)C(Cl)(Cl)Cl (stereo not given)	none
CCc1nc(N)nc(N)c1-c1ccc(Cl)cc1	none (no result: MPTP inh)
CSc1ncc(S(=O)(=O)c2ccccc2)c(=O)[nH]1	none
Cc1ccc2nc(/C(C#N)=N/O)[nH]c2c1	none
CC(=O)Nc1ccc(-c2nnc(SCC(=O)n3c4c(c5ccccc53)CCCC4)n2C)cc1	CHOP inhibitor 78 (no result: CHOP UPR activ, UPR XBP1 act)
COc1c(Cl)cccc1-c1cn2ccc(C)cc2n1	GRIN3A LBD mod 11
O=C(CC(NC(=O)C(F)(F)F)c1ccccc1)Nc1nnc(CCc2ccccc2)s1 (stereo not given)	CHOP inhibitor 94
O=C(CCCCCCCC(=O)c1ccccc1)c1ccccc1	GRIN3A LBD mod 24
Cc1ccc(NC(=O)CSc2nc3c([nH]c4ccccc43)c(=O)n2C)cc1	none
CCN(CC)c1ccc(/C=N/N2C(=O)c3ccccc3C2=O)cc1	none
CCOC(=O)c1sc(NC(=O)c2cccnc2)c(C#N)c1C	none
CC(=O)c1cccc(Nc2ccc(C#N)cc2)c1	none (no result: GRIN3A LBD mod, CHOP UPR activ, CHOP inhibitor, UPR XBP1 act)
CCOC(=O)N(C)C[C@H]1OCc2cnnn2CCCC(=O)N([C@@H](C)CO)C[C@H]1C	none (no result: GRIN3A LBD mod, CHOP UPR activ, CHOP inhibitor, UPR XBP1 act)
COc1ccc(NC(=O)C2CCN(c3ncnc4c3nc3n4CCCCC3)CC2)cc1Cl	none (no result: CHOP inhibitor)
CCc1nc2c(OCC(=O)N3CCOCC3)cccn2c1N(C=O)Cc1ccccc1	none (no result: GRIN3A LBD mod, CHOP UPR activ, CHOP inhibitor, UPR XBP1 act)
CNC(=S)Nc1cc(Cl)ccc1Oc1ccccc1	none
C[C@@H]1CN([C@H](C)CO)S(=O)(=O)c2ccc(Br)cc2O[C@H]1CN(C)C(=O)Cc1ccccn1	none (no result: GRIN3A LBD mod, CHOP UPR activ, CHOP inhibitor, UPR XBP1 act)
CC1(C)Nc2ccccc2N(Cc2ccc([N+](=O)[O-])cc2)C1=O	none
COc1ccc(-n2c(C)nc3c(cnn3-c3ccc(C)cc3)c2=O)cc1	none
O=C(CSc1nnc(-c2ccc(F)cc2)o1)Nc1ccc(S(=O)(=O)N2CCCCCC2)cc1	CHOP inhibitor 84.2
C[C@@H]1CN([C@@H](C)CO)C(=O)Cc2cc(NC(=O)Nc3ccc(C(F)(F)F)cc3)ccc2O[C@@H]1CN(C)S(=O)(=O)c1ccc(Cl)cc1	GRIN3A LBD mod 14 (no result: CHOP inhibitor)
N#C/C(=N\Nc1ccccc1)C(N)=S	none
CCN(CC(=O)NC(C)(C)C)C(=O)CCl	none
O=C(NNC(=O)c1cc2cc(OC(F)(F)F)ccc2[nH]1)c1cccc(C(F)(F)F)c1	GRIN3A LBD mod 23
COc1ccc(/C=C/C(=O)OCC(=O)c2cc(C)ccc2C)cc1	none (no result: GRIN3A LBD mod, CHOP UPR activ, CHOP inhibitor, UPR XBP1 act)
O=C(Nc1ccc(OC(F)(F)F)cc1)Nc1cccnc1	GRIN3A LBD mod 10.9
